Source: ChEMBL document CHEMBL1165943, “Design and synthesis of new anticancer pyrimidines with multiple-kinase inhibitory effect” (Bioorg Med Chem, 2010)

Legend:
[1] = target: Serine/threonine-protein kinase pim-1 (Homo sapiens) (UniProt P11309); assay: Inhibition of PIM1 at 10 uM by HotSpot assay
[2] = target: Protein kinase C alpha type (Homo sapiens) (UniProt P17252); assay: Inhibition of PKCalpha at 10 uM by HotSpot assay
[3] = target: Proto-oncogene tyrosine-protein kinase Src (Homo sapiens) (UniProt P12931); assay: Inhibition of c-SRC at 10 uM by HotSpot assay
[4] = target: Serine/threonine-protein kinase B-raf (Homo sapiens) (UniProt P15056); assay: Inhibition of B-Raf at 10 uM by HotSpot assay
[5] = target: Aurora kinase A (Homo sapiens) (UniProt O14965); assay: Inhibition of Aurora A at 10 uM by HotSpot assay
[6] = target: [Pyruvate dehydrogenase (acetyl-transferring)] kinase isozyme 1, mitochondrial (Homo sapiens) (UniProt Q15118); assay: Inhibition of PDK1 at 10 uM by HotSpot assay
[7] = target: Platelet-derived growth factor receptor beta (Homo sapiens) (UniProt P09619); assay: Inhibition of PDGFRbeta at 10 uM by HotSpot assay
[8] = target: Tyrosine-protein kinase SYK (Homo sapiens) (UniProt P43405); assay: Inhibition of SYK at 10 uM by HotSpot assay
[9] = target: Serine/threonine-protein kinase mTOR (Homo sapiens) (UniProt P42345); assay: Inhibition of mTOR at 10 uM by HotSpot assay
[10] = target: Mitogen-activated protein kinase 8 (Homo sapiens) (UniProt P45983); assay: Inhibition of JNK1 at 10 uM by HotSpot assay
[11] = target: Dual specificity mitogen-activated protein kinase kinase 1 (Homo sapiens) (UniProt Q02750); assay: Inhibition of MEK1 at 10 uM by HotSpot assay
[12] = target: Macrophage-stimulating protein receptor (Homo sapiens) (UniProt Q04912); assay: Inhibition of RON at 10 uM by HotSpot assay
[13] = target: Mitogen-activated protein kinase 1 (Homo sapiens) (UniProt P28482); assay: Inhibition of MAPK1 at 10 uM by HotSpot assay
[14] = target: Tyrosine-protein kinase JAK3 (Homo sapiens) (UniProt P52333); assay: Inhibition of JAK3 at 10 uM by HotSpot assay
[15] = target: Serine/threonine-protein kinase PLK1 (Homo sapiens) (UniProt P53350); assay: Inhibition of PLK1 at 10 uM by HotSpot assay
[16] = target: Serine/threonine-protein kinase Chk1 (Homo sapiens) (UniProt O14757); assay: Inhibition of CHK1 at 10 uM by HotSpot assay
[17] = target: Homeodomain-interacting protein kinase 1 (Homo sapiens) (UniProt Q86Z02); assay: Inhibition of HIPK1 at 10 uM by HotSpot assay
[18] = target: Cyclin-dependent kinase 2/cyclin E1 (Homo sapiens) (UniProt P24864+P24941); assay: Inhibition of CDK2/Cyclin E at 10 uM by HotSpot assay; assay type: protein-complex assay
[19] = target: Angiopoietin-1 receptor (Homo sapiens) (UniProt Q02763); assay: Inhibition of TIE2 at 10 uM by HotSpot assay
MCF7 = assay: Cytotoxicity against human MCF7 cells assessed as cell growth at 100 nM after 48 hrs by sulforhodamine B assay; assay type: functional; conditions: MCF7, 48 h, read-out: Activity
SK-MEL-28 [20] = assay: Cytotoxicity against human SK-MEL-28 cells assessed as cell growth at 100 nM after 48 hrs by sulforhodamine B assay; assay type: functional; conditions: SK-MEL-28, 48 h, read-out: Activity
HCC 2998 = assay: Cytotoxicity against human HCC2998 cells assessed as cell growth at 0.01 uM after 48 hrs by sulforhodamine B assay; assay type: functional; conditions: HCC 2998, 48 h, read-out: Activity
[21] = Cytotoxicity against human RPMI8266 cells assessed as cell growth at 100 nM after 48 hrs by sulforhodamine B assay; assay type: functional; conditions: read-out: Activity
SK-MEL-28 [22] = assay: Growth inhibition of human SK-MEL-28 cells after 48 hrs by sulforhodamine B assay; assay type: functional; conditions: SK-MEL-28, 48 h
Method in brief: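 Adherent SK-MEL-28 cells, plated in RPMI 1640 with 5% FBS and 2 mM L-glutamine, get five 10-fold or ½log drug dilutions for 48 h at 37 °C. Cells are fixed with cold TCA (final 10%) for 60 min at 4 °C, stained with 0.4% SRB, solubilized in 10 mM Tris and read at 515 nm. IC50 is solved from [(Ti−Tz)/(C−Tz)]×100 = 50.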

[23] = Growth inhibition of human RPMI8266 cells after 48 hrs by sulforhodamine B assay; assay type: functional
Method in brief: (§1)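 Cells grown in RPMI 1640 with 5% FBS and 2 mM L-glutamine, seeded at 5,000–40,000 cells/well according to doubling time. After 24 h, time-zero plates are TCA-fixed. Five concentrations (10-fold or ½log dilutions, DMSO stocks) are applied for 48 h at 37 °C, 5% CO₂. Cells are TCA-fixed, SRB-stained and read at 515 nm. IC₅₀ is taken from [(Ti−Tz)/(C−Tz)]×100 = 50.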

PC-3 = assay: Cytotoxicity against human PC3 cells assessed as cell growth at 0.01 uM after 48 hrs by sulforhodamine B assay; assay type: functional; conditions: PC-3, 48 h, read-out: Activity
NCI-H226 = assay: Cytotoxicity against human NCI-H226 cells assessed as cell growth at 0.001 uM after 48 hrs by sulforhodamine B assay; assay type: functional; conditions: NCI-H226, 48 h, read-out: Activity
SR [24] = assay: Growth inhibition of human SR cells after 48 hrs by sulforhodamine B assay; assay type: functional; method in brief: as §1
SR [25] = assay: Cytotoxicity against human SR cells assessed as cell growth at 0.01 uM after 48 hrs by sulforhodamine B assay; assay type: functional; conditions: read-out: Activity
SN12C = assay: Cytotoxicity against human SN12C cells assessed as cell growth at 10 uM after 48 hrs by sulforhodamine B assay; assay type: functional; conditions: read-out: Activity
RXF 393 = assay: Cytotoxicity against human RXF393 cells assessed as cell growth at 100 nM after 48 hrs by sulforhodamine B assay; assay type: functional; conditions: RXF 393, 48 h, read-out: Activity
CCRF-CEM = assay: Growth inhibition of human CCRF-CEM cells after 48 hrs by sulforhodamine B assay; assay type: functional
Method in brief: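 Five-dose SRB assay. Cells in RPMI 1640 with 5% FBS and 2 mM L-glutamine were seeded at 5,000–40,000 cells/well, with a TCA-fixed time-zero plate (Tz) taken at 24 h. Compound stocks were in DMSO, serially diluted 10-fold or ½-log to five concentrations, and incubated 48 h at 37 °C. Plates were stained with SRB and read at 515 nm. IC₅₀ was taken where [(Ti−Tz)/(C−Tz)]×100 = 50.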

SK-MEL-28 [26] = assay: Cytotoxicity against human SK-MEL-28 cells assessed as cell growth at 0.01 uM after 48 hrs by sulforhodamine B assay; assay type: functional; conditions: SK-MEL-28, 48 h, read-out: Activity
[27] = read-out: LC50 (the source's name)

Sequence of Mitogen-activated protein kinase 1 (Homo sapiens) (P28482 whole entry): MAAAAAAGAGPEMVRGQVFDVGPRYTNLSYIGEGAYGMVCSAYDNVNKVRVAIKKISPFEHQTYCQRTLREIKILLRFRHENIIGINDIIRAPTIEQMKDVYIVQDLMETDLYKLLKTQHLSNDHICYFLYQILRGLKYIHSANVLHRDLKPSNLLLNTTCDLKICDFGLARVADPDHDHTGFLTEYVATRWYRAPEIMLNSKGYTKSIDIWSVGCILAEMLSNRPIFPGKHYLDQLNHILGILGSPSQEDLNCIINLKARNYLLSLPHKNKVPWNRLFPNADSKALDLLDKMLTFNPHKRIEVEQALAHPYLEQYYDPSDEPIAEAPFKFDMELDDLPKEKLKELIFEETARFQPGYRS
Sequence of Serine/threonine-protein kinase pim-1 (Homo sapiens) (P11309 whole entry, looked up): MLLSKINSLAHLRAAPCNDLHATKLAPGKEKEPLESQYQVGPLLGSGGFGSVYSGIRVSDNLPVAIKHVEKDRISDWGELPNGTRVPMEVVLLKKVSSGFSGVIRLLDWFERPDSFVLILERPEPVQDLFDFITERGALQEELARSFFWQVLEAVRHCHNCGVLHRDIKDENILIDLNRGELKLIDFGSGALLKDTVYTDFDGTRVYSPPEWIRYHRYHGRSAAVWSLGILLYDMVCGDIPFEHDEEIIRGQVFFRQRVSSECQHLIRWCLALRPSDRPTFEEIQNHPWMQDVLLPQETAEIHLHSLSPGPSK
Sequence of Tyrosine-protein kinase JAK3 (Homo sapiens) (P52333 whole entry): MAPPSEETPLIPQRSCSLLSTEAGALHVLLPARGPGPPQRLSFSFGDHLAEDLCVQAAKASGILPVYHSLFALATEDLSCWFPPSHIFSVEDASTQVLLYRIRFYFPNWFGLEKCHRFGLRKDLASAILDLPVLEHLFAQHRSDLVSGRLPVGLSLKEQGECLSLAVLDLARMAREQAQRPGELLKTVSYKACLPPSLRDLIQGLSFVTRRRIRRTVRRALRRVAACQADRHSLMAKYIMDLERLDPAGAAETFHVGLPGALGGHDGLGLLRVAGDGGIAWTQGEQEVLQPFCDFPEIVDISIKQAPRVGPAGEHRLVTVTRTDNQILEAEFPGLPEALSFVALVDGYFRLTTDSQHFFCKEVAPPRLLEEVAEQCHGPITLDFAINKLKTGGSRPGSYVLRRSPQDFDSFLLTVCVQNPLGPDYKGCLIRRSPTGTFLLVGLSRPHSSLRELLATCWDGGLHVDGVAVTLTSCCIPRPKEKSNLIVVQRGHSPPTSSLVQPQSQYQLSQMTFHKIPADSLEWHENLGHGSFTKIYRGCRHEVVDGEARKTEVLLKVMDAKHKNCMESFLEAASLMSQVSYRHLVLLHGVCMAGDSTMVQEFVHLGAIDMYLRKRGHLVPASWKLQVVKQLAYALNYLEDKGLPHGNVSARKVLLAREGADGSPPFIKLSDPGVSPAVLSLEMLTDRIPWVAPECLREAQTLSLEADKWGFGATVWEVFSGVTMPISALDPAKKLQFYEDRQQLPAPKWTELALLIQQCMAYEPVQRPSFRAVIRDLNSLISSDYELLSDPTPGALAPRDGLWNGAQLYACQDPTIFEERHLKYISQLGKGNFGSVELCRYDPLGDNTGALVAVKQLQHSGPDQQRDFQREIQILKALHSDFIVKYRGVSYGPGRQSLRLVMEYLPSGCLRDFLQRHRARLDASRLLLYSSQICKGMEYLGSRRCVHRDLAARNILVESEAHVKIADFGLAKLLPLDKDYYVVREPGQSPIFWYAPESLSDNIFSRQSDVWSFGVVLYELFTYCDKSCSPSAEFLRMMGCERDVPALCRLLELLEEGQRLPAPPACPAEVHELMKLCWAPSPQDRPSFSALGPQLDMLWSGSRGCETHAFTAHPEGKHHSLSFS
Sequence of Mitogen-activated protein kinase 8 (Homo sapiens) (P45983 whole entry): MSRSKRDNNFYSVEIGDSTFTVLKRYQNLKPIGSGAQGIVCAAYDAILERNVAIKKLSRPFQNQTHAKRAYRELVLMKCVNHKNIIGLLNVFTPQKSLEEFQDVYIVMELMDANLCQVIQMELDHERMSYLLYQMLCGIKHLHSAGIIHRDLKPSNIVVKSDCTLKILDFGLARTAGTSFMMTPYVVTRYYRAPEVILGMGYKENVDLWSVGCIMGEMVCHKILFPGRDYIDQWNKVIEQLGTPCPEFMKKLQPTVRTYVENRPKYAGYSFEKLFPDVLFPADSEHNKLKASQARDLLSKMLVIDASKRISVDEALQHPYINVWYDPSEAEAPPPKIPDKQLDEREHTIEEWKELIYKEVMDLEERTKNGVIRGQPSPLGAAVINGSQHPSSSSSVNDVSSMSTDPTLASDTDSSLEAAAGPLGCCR
Sequence of Serine/threonine-protein kinase PLK1 (Homo sapiens) (P53350 whole entry): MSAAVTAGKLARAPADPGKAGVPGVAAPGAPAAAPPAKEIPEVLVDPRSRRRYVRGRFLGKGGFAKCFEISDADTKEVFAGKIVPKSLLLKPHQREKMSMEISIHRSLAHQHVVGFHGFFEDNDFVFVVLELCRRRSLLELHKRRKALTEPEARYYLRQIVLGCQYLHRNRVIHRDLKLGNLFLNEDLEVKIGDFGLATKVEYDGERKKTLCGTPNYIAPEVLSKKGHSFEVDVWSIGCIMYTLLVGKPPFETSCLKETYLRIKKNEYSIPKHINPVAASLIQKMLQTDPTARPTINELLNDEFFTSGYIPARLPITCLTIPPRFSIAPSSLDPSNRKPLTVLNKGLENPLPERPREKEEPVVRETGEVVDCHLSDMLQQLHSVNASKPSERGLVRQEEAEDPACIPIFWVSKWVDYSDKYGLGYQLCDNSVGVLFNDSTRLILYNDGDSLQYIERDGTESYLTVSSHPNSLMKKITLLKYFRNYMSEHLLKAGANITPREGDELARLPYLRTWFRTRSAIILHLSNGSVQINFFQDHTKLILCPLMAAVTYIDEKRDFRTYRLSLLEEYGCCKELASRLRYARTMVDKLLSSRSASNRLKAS
Sequence of Macrophage-stimulating protein receptor (Homo sapiens) (Q04912 25-304 limits assumed): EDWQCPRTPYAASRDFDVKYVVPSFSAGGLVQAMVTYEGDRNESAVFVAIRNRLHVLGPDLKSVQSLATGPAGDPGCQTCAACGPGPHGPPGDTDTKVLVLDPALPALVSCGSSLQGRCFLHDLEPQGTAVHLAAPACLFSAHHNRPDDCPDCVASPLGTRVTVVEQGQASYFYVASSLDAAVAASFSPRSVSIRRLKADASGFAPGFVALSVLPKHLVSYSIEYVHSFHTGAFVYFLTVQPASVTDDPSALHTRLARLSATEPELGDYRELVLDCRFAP
Sequence of Macrophage-stimulating protein receptor (Homo sapiens) (Q04912 310-1400 limits assumed): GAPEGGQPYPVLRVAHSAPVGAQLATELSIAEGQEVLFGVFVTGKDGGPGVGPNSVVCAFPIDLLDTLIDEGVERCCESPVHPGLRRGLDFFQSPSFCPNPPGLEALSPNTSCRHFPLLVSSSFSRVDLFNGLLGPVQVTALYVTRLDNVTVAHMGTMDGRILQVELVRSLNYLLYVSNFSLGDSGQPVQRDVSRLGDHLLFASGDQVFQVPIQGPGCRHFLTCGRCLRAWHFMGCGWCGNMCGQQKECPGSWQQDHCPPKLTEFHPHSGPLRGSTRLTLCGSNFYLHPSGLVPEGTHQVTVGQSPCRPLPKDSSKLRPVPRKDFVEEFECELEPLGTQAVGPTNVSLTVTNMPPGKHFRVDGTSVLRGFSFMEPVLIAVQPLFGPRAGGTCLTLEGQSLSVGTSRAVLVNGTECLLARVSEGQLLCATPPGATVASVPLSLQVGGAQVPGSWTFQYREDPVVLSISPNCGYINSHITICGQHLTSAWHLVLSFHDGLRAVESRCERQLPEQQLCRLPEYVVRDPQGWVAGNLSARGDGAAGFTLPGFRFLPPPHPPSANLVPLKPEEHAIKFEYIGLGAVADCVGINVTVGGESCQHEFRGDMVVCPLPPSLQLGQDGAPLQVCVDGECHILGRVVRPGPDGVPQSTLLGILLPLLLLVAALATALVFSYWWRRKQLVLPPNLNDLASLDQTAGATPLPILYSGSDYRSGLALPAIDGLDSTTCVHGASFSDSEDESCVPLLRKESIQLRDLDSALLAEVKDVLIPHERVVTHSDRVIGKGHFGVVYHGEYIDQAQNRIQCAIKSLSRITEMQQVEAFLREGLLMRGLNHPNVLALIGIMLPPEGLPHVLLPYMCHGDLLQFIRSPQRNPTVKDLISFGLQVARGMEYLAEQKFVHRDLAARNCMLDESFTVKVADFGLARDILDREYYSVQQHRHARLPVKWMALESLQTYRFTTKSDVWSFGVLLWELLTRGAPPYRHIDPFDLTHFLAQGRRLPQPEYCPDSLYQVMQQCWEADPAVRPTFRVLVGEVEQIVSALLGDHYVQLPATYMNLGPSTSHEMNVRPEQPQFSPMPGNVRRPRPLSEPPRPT
Sequence of Aurora kinase A (Homo sapiens) (O14965 whole entry): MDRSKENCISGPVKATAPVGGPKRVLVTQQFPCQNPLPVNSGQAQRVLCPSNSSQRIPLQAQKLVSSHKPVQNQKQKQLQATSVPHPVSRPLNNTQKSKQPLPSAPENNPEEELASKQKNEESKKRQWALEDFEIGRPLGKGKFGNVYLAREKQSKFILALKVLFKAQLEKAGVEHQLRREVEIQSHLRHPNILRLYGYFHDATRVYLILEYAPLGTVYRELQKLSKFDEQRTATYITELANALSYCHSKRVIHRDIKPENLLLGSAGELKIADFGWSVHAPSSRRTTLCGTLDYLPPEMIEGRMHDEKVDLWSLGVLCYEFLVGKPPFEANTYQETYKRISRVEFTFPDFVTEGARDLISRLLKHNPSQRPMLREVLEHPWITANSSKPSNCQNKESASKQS
Sequence of Dual specificity mitogen-activated protein kinase kinase 1 (Homo sapiens) (Q02750 whole entry): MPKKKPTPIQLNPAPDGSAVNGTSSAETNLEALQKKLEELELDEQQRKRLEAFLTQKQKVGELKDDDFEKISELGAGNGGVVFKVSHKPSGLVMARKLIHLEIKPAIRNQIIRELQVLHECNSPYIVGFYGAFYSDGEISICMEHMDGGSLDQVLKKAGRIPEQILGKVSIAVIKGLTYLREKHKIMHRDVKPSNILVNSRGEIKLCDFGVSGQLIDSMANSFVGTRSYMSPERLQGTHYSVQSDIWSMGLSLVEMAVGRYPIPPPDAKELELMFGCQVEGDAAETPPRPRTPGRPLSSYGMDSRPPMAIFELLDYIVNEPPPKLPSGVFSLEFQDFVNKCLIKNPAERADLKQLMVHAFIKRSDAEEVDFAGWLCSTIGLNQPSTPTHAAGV

Question: With `CC(=O)Nc1cccc(-c2ccc(-c3ccnc(NC(=O)Nc4cc(C(F)(F)F)cc(C(F)(F)F)c4)n3)cn2)c1.Cl` as the compound, how does the inhibition [1] read?
Answer: 60%

Question: And the inhibition [2]?
Answer: < 50%

Question: What about the inhibition [3] of the same compound?
Answer: 60%

Question: And the inhibition [4]?
Answer: < 50%

Question: What about the inhibition [5] of the same compound?
Answer: 60%

Question: What about the inhibition [6] of the same compound?
Answer: < 50%

Question: What about the inhibition [7] of the same compound?
Answer: < 50%

Question: And the inhibition [8]?
Answer: < 50%

Question: And the inhibition [9]?
Answer: < 50%

Question: What about the inhibition [10] of the same compound?
Answer: < 50%

Question: What about the inhibition [11] of the same compound?
Answer: < 50%

Question: And the inhibition [12]?
Answer: < 50%

Question: And the inhibition [13]?
Answer: < 50%

Question: And the inhibition [14]?
Answer: < 50%

Question: And the inhibition [15]?
Answer: < 50%

Question: What about the inhibition [16] of the same compound?
Answer: < 50%

Question: And the inhibition [17]?
Answer: < 50%

Question: And the inhibition [18]?
Answer: < 50%

Question: And the inhibition [19]?
Answer: < 50%

Question: Which growth at 0.1 µM (MCF7) does the source give for `CC(=O)c1ccccc1-c1ccc(-c2ccnc(NC(=O)Nc3cc(N4CCOCC4)cc(C(F)(F)F)c3)n2)cn1` here?
Answer: 100%

Question: What about the growth at 0.1 µM (SK-MEL-28 [20]) of the same compound?
Answer: 92%

Question: And the growth at 0.01 µM (HCC 2998)?
Answer: 113%

Question: And the growth at 0.1 µM [21]?
Answer: 79%

Question: And the TGI (SK-MEL-28 [22])?
Answer: > 100 µM

Question: What about the CC50 (SK-MEL-28 [22]; [27]) of the same compound?
Answer: > 100 µM

Question: And the GI50 [23]?
Answer: > 100 µM

Question: And the TGI [23]?
Answer: > 100 µM

Question: What about the CC50 [23, 27] of the same compound?
Answer: > 100 µM

Question: What about the growth at 0.01 µM (PC-3) of the same compound?
Answer: 108%

Question: And the growth at 0.001 µM (NCI-H226)?
Answer: 105%

Question: And the GI50 (SR [24])?
Answer: > 100 µM

Question: And the TGI (SR [24])?
Answer: > 100 µM

Question: And the CC50 (SR [24]; [27])?
Answer: > 100 µM

Question: What about the growth at 0.01 µM (SR [25]) of the same compound?
Answer: 89%

Question: And the growth at 10 µM (SN12C)?
Answer: 79%

Question: And the growth at 0.1 µM (RXF 393)?
Answer: 82%

Question: What about the GI50 (CCRF-CEM) of the same compound?
Answer: > 100 µM

Question: And the TGI (CCRF-CEM)?
Answer: > 100 µM

Question: What about the CC50 (CCRF-CEM; [27]) of the same compound?
Answer: > 100 µM

Question: What about the growth at 0.01 µM (SK-MEL-28 [26]) of the same compound?
Answer: 107%
